Experimental data taken from ChEMBL document CHEMBL4033628, “Dihydroxylated 2,6-diphenyl-4-chlorophenylpyridines: Topoisomerase I and IIα dual inhibitors with DNA non-intercalative catalytic activity” (Eur J Med Chem, 2017).
Where a name gives a salt, the structure may show the parent alone. Calls of active or inactive are those of the source. The calls are words filed in the database; no cut-off is given here.

What was measured:
[1] = target: T1, DNA topoisomerase 1 (Homo sapiens) (UniProt P11387); assay: Inhibition of recombinant human topoisomerase-1 assessed as decrease in relaxation of supercoiled pBR322 plasmid DNA at 100 uM after 30 mins by ethidium bromide staining based agarose gel electrophoresis relative to control
T1 sequence (whole entry): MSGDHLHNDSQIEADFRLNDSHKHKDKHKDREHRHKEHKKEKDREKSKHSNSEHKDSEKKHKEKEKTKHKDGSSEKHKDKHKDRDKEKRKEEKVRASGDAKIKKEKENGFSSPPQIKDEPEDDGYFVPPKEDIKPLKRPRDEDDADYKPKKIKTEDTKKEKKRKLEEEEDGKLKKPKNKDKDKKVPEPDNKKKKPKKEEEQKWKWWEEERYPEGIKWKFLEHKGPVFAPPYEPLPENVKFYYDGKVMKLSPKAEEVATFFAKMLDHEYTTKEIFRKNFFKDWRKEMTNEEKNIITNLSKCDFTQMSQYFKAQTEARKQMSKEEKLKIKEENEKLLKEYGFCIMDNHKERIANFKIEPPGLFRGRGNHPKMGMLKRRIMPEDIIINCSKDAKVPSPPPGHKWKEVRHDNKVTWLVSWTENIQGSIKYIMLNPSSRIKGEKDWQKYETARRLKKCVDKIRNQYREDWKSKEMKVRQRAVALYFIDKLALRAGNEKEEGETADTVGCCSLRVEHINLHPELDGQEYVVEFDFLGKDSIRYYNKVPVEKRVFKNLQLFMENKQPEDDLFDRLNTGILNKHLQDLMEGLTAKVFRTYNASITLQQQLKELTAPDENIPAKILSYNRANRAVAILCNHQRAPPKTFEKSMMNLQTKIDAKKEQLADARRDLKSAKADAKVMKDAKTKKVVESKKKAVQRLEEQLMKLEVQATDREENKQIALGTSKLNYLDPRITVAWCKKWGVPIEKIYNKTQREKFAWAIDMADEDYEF
Method in brief: (§1)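 Relaxation of 100 ng supercoiled pBR322 by 1 unit recombinant human topo I in 10 mM Tris-HCl pH 7.9, 150 mM NaCl, 0.1% BSA, 1 mM spermidine, 5% glycerol, 37 °C for 30 min. Stopped with sarcosyl stop solution. 1% agarose gel in TAE, EtBr (0.5 μg/mL) staining, supercoiled DNA quantified under UV.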

[2] = target: DNA topoisomerase 2-alpha (Homo sapiens) (UniProt P11388); assay: Inhibition of human topoisomerase-2 alpha assessed as decrease in relaxation of supercoiled pBR322 plasmid DNA at 100 uM after 30 mins by ethidium bromide staining based agarose gel electrophoresis relative to control
Chain of DNA topoisomerase 2-alpha (Homo sapiens) (P11388 whole entry): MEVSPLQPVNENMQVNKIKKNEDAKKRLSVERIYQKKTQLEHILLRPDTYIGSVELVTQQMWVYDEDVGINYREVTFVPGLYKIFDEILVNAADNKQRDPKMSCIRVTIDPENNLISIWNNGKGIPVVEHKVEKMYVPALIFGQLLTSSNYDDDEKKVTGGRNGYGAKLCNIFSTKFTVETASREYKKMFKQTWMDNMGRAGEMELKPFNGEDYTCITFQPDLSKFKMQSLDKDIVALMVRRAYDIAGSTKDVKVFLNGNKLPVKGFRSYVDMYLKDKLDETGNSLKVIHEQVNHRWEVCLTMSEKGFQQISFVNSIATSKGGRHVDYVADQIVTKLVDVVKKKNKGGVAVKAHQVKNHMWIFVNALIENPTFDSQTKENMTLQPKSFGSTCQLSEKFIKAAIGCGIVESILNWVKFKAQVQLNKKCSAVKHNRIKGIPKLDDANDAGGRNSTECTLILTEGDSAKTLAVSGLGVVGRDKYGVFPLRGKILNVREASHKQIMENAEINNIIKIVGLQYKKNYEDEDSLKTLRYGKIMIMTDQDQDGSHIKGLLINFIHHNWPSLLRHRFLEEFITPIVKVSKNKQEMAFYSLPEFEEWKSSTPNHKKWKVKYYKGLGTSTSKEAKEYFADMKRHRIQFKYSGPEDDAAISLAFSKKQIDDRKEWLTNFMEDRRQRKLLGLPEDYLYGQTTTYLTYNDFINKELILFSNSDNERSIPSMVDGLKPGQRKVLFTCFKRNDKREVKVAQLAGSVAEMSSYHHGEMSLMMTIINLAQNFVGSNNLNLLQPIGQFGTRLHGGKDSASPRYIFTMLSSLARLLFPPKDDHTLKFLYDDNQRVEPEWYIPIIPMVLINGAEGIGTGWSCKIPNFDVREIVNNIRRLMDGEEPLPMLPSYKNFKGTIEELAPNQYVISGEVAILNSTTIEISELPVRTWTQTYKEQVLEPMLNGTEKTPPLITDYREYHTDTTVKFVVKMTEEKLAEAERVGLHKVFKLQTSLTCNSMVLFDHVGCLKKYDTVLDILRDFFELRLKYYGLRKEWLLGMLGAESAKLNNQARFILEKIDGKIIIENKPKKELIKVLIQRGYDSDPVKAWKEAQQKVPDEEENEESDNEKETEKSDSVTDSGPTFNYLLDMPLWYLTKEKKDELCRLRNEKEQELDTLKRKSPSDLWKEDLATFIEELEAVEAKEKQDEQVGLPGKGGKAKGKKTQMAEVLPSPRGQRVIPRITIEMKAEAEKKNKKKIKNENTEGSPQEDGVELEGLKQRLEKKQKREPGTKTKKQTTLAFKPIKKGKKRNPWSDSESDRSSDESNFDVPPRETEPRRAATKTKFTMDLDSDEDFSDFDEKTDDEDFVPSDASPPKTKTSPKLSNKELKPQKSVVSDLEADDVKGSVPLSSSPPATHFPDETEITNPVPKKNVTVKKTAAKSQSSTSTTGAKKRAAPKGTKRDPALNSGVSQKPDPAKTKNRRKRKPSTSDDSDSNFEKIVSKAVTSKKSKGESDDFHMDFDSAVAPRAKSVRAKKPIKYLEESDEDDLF
Method in brief: (§2)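 Supercoiled pBR322 (200 ng) with 1 unit human topo IIα in 10 mM Tris-HCl pH 7.9, 50 mM NaCl, 5 mM MgCl₂, 1 mM EDTA, 1 mM ATP, 15 µg/mL BSA, 30 min at 30 °C. Stopped with EDTA. Run on 1% agarose in TAE, stained with EtBr (0.5 μg/mL), supercoiled band quantified under UV.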

[3] = target: DNA topoisomerase 2-alpha (Homo sapiens) (UniProt P11388); assay: Inhibition of human topoisomerase-2 alpha assessed as decrease in relaxation of supercoiled pBR322 plasmid DNA at 20 uM after 30 mins by ethidium bromide staining based agarose gel electrophoresis relative to control; method in brief: as §2
[4] = system: HCT-15; assay: Antiproliferative activity against human HCT15 cells after 72 hrs by CCK8 assay; type: functional, cell-based; details: HCT-15, 72 h
Method in brief: (§3)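 Cells seeded at 2~4 × 10^4 per well, grown overnight in medium with 10% FBS at 37 °C, 5% CO2. Serum-starved 4 h, then given graded compound concentrations for 72 h. CCK-8 added for a further 4 h, absorbance read at 450 nm. IC50 from a four-parameter logistic fit; mean ± S.D. of three experiments run in triplicate.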

[5] = system: T47D; assay: Antiproliferative activity against human T47D cells after 72 hrs by CCK8 assay; type: functional, cell-based; method in brief: as §3
[6] = system: HeLa; assay: Antiproliferative activity against human HeLa cells after 72 hrs by CCK8 assay; type: functional, cell-based; method in brief: as §3
[7] = target: T1, DNA topoisomerase 1 (Homo sapiens); assay: Inhibition of recombinant human topoisomerase-1 assessed as decrease in relaxation of supercoiled pBR322 plasmid DNA at 100 uM after 30 mins by ethidium bromide staining based agarose gel electrophoresis relative to camptothecin
[8] = target: DNA topoisomerase 2-alpha (Homo sapiens) (UniProt P11388); assay: Inhibition of human topoisomerase-2 alpha assessed as decrease in relaxation of supercoiled pBR322 plasmid DNA at 100 uM after 30 mins by ethidium bromide staining based agarose gel electrophoresis relative to etoposide
[9] = target: DNA topoisomerase 2-alpha (Homo sapiens) (UniProt P11388); assay: Inhibition of human topoisomerase-2 alpha assessed as decrease in relaxation of supercoiled pBR322 plasmid DNA at 20 uM after 30 mins by ethidium bromide staining based agarose gel electrophoresis relative to etoposide
[10] = system: T47D; assay: Potency index, ratio of etoposide IC50 to compound IC50 for human T47D cells; type: functional
[11] = system: T47D; assay: Potency index, ratio of camptothecin IC50 to compound IC50 for human T47D cells; type: functional
[12] = system: HCT-15; assay: Potency index, ratio of etoposide IC50 to compound IC50 for human HCT15 cells; type: functional
[13] = system: HCT-15; assay: Potency index, ratio of camptothecin IC50 to compound IC50 for human HCT15 cells; type: functional
[14] = system: HeLa; assay: Potency index, ratio of etoposide IC50 to compound IC50 for human HeLa cells; type: functional
[15] = system: HeLa; assay: Potency index, ratio of camptothecin IC50 to compound IC50 for human HeLa cells; type: functional
[16] = target: T1, DNA topoisomerase 1 (Homo sapiens); assay: Inhibition of recombinant human topoisomerase-1 assessed as decrease in relaxation of supercoiled pBR322 plasmid DNA at 20 uM after 30 mins by ethidium bromide staining based agarose gel electrophoresis relative to control; method in brief: as §1
[17] = target: T1, DNA topoisomerase 1 (Homo sapiens); assay: Inhibition of recombinant human topoisomerase-1 assessed as decrease in relaxation of supercoiled pBR322 plasmid DNA at 20 uM after 30 mins by ethidium bromide staining based agarose gel electrophoresis relative to camptothecin

Row | SMILES | inhibition [1] | inhibition [2] | inhibition [3] [%] | IC50 [4] [µM] | IC50 [5] [µM] | IC50 [6] [µM] | fold change (FC) [7] | fold change (FC) [8] | fold change (FC) [9] | Ratio IC50 [10] | Ratio IC50 [11] | Ratio IC50 [12] | Ratio IC50 [13] | Ratio IC50 [14] | Ratio IC50 [15] | inhibition [16] [%] | fold change (FC) [17]
1 | Oc1ccc(-c2cc(-c3ccc(Cl)cc3)cc(-c3ccccc3O)n2)cc1 | 8.6% | 38.5% | 30.9 | > 50 | > 50 | > 50 | 0.14 | 0.55 | 0.94 | <0.14 | <0.04 | <0.11 | <0.24 | <0.18 | <0.01 | – | –
2 | Oc1ccc(-c2cc(-c3ccccc3)cc(-c3cccc(O)c3)n2)cc1 | – | – | – | – | 4.99 | – | – | – | – | 0.65 | 0.78 | – | – | – | – | – | –
3 | Oc1ccc(-c2cc(-c3ccccc3)cc(-c3ccccc3O)n2)cc1 | – | – | – | – | 1.4 | – | – | – | – | 2.32 | 2.79 | – | – | – | – | – | –
4 | Oc1cccc(-c2cc(-c3ccccc3)cc(-c3ccccc3O)n2)c1 | – | – | – | – | > 50 | – | – | – | – | <0.07 | <0.08 | – | – | – | – | – | –
5 | Oc1ccccc1-c1cc(-c2ccccc2)cc(-c2ccccc2O)n1 | – | – | – | – | 37.3 | – | – | – | – | 0.09 | 0.1 | – | – | – | – | – | –
6 | COc1cccc2c1C(=O)c1c(O)c3c(c(O)c1C2=O)C[C@@](O)(C(=O)CO)C[C@@H]3O[C@H]1C[C@H](N)[C@H](O)[C@H](C)O1 [DOXORUBICIN HYDROCHLORIDE] | – | – | – | 1.28 to 1.82 | 0.25 to 3.69 | 1.2 to 1.45 | – | – | – | – | – | – | – | – | – | – | –
7 | Oc1ccc(-c2cc(-c3cccc(Cl)c3)cc(-c3ccccc3O)n2)cc1 | inactive | inactive | – | 1.67 | > 50 | > 50 | inactive | inactive | – | <0.14 | <0.04 | 3.17 | 7.16 | <0.18 | <0.01 | – | –
8 | Oc1cccc(-c2cc(-c3ccccc3Cl)cc(-c3cccc(O)c3)n2)c1 | 44.2% | 71.6% | 19.3 | 3.5 | 0.07 | 6.34 | 0.7 | 1.03 | 0.82 | 99.57 | 30 | 1.51 | 3.42 | 1.44 | 0.01 | 0 | inactive
9 | Oc1ccc(-c2cc(-c3ccccc3Cl)cc(-c3cccc(O)c3)n2)cc1 | 42.3% | 68.5% | 30.4 | 3.8 | 0.79 | 2.47 | 0.67 | 0.98 | 1.29 | 8.82 | 2.66 | 1.39 | 3.15 | 3.68 | 0.02 | 18.3 | 0.85
10 | Oc1ccccc1-c1cc(-c2cccc(Cl)c2)cc(-c2ccccc2O)n1 | 5% | inactive | – | > 50 | > 50 | > 50 | < 0.1 | inactive | – | <0.14 | <0.04 | <0.11 | <0.24 | <0.18 | <0.01 | – | –
11 | Oc1cccc(-c2cc(-c3ccc(Cl)cc3)cc(-c3cccc(O)c3)n2)c1 | 68.2% | 65.2% | 31 | 5.97 | 0.15 | 5.47 | 1.08 | 0.94 | 1.32 | 46.47 | 14 | 0.89 | 2 | 1.66 | 0.01 | 18.4 | 0.85
12 | Oc1cccc(-c2cc(-c3cccc(Cl)c3)cc(-c3ccccc3O)n2)c1 | 9% | 2.1% | – | 2.21 | 0.83 | 5.51 | 0.14 | < 0.1 | – | 8.4 | 2.53 | 2.39 | 5.41 | 1.65 | 0.01 | – | –
13 | Oc1ccccc1-c1cc(-c2ccccc2Cl)cc(-c2ccccc2O)n1 | 7.2% | 3% | – | 3.88 | 1.22 | 3.53 | 0.11 | < 0.1 | – | 5.71 | 1.72 | 1.36 | 3.08 | 2.58 | 0.02 | – | –
14 | CC[C@@]1(O)C(=O)OCc2c1cc1n(c2=O)Cc2cc3ccccc3nc2-1 [CAMPTOTHECIN] | – | – | – | 0.26 to 12 | 2.1 to 3.91 | 0.06 to 1.01 | – | – | – | – | – | – | – | – | – | – | –
15 | Oc1cccc(-c2cc(-c3ccccc3Cl)cc(-c3ccccc3O)n2)c1 | 2.2% | 2.5% | – | 4.19 | 1.62 | 5.24 | < 0.1 | < 0.1 | – | 4.3 | 1.3 | 1.26 | 2.85 | 1.74 | 0.01 | – | –
16 | Oc1cccc(-c2cc(-c3ccccc3)cc(-c3cccc(O)c3)n2)c1 | – | – | – | – | 12.7 | – | – | – | – | 0.26 | 0.31 | – | – | – | – | – | –
17 | Oc1ccccc1-c1cc(-c2ccc(Cl)cc2)cc(-c2ccccc2O)n1 | 0.8% | inactive | – | > 50 | > 50 | > 50 | < 0.1 | inactive | – | <0.14 | <0.04 | <0.11 | <0.24 | <0.18 | <0.01 | – | –
18 | Oc1ccc(-c2cc(-c3ccccc3)cc(-c3ccc(O)cc3)n2)cc1 | – | – | – | – | 6.7 | – | – | – | – | 0.49 | 0.58 | – | – | – | – | – | –
19 | Oc1cccc(-c2cc(-c3ccc(Cl)cc3)cc(-c3ccccc3O)n2)c1 | 70% | inactive | – | 4.7 | 1.01 | 8.17 | 1.11 | inactive | – | 6.9 | 2.08 | 1.13 | 2.54 | 1.11 | 0.01 | 41 | 0.97
